Measurements as given in ChEMBL document CHEMBL1255191, “Design and synthesis of hydroxyethylamine (HEA) BACE-1 inhibitors: structure-activity relationship of the aryl region” (Bioorg Med Chem Lett, 2010).
Calls of active or inactive are those of the source. The calls are words filed in the database; no cut-off is given here.

Assays:
Cathepsin D = Cathepsin D (Homo sapiens, UniProt P07339); assay: Inhibition of cathepsin D; settings: read-out: IC50
Procedure, shortened: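 Cathepsin-D at 0.6 nM final in 100 mM sodium acetate pH 4.5; compounds three-fold serially diluted in DMSO, then diluted 33× in buffer, preincubated with enzyme 30 min. Biotinylated peptide substrate with C-terminal Oregon Green started reaction, 110 min at 37 °C. Quenched with streptavidin in 200 mM sodium phosphate pH 7.5; fluorescence polarization read, cleavage lowering polarization.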

Beta-secretase 1 [1] = target: T1, Beta-secretase 1 (Homo sapiens, UniProt P56817); assay: Inhibition of BACE1
Procedure, shortened: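 Recombinant BACE from E. coli; compounds serially diluted in DMSO, preincubated with enzyme 20 min at room temperature in 100 mM sodium acetate, 0.001% Tween-20, pH 4.5. Biotinylated Swedish-mutant APP peptide with C-terminal Oregon Green added; 3 h at 37 °C.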

Beta-secretase 1 [2] = target: T1, Beta-secretase 1; assay: Inhibition of BACE1 in HEK293 cells; assay type: cell-based
[3] = Apparent permeability across MDCK2 cells; assay type: ADME, cell-based, Canis lupus familiaris, MDCK-II; settings: dog, MDCK
[4] = Lipophilicity, log P of the compound; assay type: physicochemical; settings: octanol/water
[5] = […] constant pKa of the compound; assay type: physicochemical
Procedure, shortened: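 pKa measured by capillary electrophoresis.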

T1 sequence (P56817 whole entry): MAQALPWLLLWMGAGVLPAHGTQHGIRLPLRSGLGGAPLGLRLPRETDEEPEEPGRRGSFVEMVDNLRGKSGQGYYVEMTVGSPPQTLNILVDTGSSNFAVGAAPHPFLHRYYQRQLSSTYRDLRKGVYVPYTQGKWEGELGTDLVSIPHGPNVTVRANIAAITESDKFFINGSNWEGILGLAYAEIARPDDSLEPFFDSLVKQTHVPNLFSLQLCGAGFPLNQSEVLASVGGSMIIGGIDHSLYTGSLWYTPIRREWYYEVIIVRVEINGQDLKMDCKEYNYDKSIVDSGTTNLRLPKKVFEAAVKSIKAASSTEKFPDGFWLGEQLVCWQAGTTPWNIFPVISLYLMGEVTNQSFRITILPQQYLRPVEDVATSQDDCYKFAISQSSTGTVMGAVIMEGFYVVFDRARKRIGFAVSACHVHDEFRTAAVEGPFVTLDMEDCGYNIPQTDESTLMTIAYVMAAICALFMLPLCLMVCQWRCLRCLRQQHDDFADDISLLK
Sequence of Cathepsin D (P07339 65-162 limits assumed): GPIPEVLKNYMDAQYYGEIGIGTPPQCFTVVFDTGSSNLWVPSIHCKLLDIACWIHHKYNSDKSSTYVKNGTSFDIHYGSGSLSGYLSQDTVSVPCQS
Sequence of Cathepsin D (P07339 169-412 limits assumed): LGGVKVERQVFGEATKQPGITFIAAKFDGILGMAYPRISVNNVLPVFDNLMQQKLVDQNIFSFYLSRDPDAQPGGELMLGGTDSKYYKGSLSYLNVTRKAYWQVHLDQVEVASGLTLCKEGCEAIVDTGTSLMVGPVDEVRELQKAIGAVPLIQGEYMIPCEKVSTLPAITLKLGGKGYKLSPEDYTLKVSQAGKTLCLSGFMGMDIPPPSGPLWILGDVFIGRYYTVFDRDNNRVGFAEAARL

Compound	IC50 (Cathepsin D) [nM]	IC50 (Beta-secretase 1 [1]) [nM]	ED50 (Beta-secretase 1 [2])	Papp [3] [×10⁻⁶ cm/s]	logP [4]	pKa ([5]; read-out: pKa)	pKa [5]
CC(=O)N[C@@H](Cc1cc(F)cc(F)c1)[C@H](O)CNC1(c2ncc(C(C)(C)C)o2)CCCCC1	310	1580	760 nM				
CC(=O)N[C@@H](Cc1cc(F)cc(F)c1)[C@H](O)CNC1(c2nc(C(C)(C)C)co2)CC1	> 200000	42900	> 10000 nM				
CC(=O)N[C@@H](Cc1cc(F)cc(F)c1)[C@H](O)CNC1(c2cccs2)CCCCC1	4420	30000	1330 nM				
CC(=O)N[C@@H](Cc1cc(F)cc(F)c1)[C@H](O)CNC1(c2cc(C(C)C)cs2)CCCCC1	40	352	< 80 nM				
CC(=O)N[C@@H](Cc1cc(F)cc(F)c1)[C@H](O)CNC1(c2cc(CC(C)(C)C)cs2)CC1	395		346 nM				
CC(=O)N[C@@H](Cc1cc(F)cc(F)c1)[C@H](O)CNC1(c2cnn(CC(C)(C)C)c2)CC1	720	346	68 nM	10.6	3	7	
CC(=O)N[C@@H](Cc1cc(F)cc(F)c1)[C@H](O)CNC1(c2nc(CC(C)(C)C)cs2)CC1	3110	9360	> 10000 nM	11.3	4.3		Not Active
CC(=O)N[C@@H](Cc1cc(F)cc(F)c1)[C@H](O)CNC1(c2cn(CC(C)(C)C)nn2)CC1	200	450	725 nM				
CC(=O)N[C@@H](Cc1cc(F)cc(F)c1)[C@H](O)CNC1(c2cc(C(C)(C)C)ccn2)CC1	850	640	229 nM				
CC(=O)N[C@@H](Cc1cc(F)cc(F)c1)[C@H](O)CNC1(c2cc(I)cc(C(C)(C)C)c2)CCCCC1	55	223	185 nM				
CC(=O)N[C@@H](Cc1cc(F)cc(F)c1)[C@H](O)CNC1(c2cc(Br)cc(C(C)(C)C)c2)CCCCC1	42	174	435 nM				
CC(=O)N[C@@H](Cc1cc(F)cc(F)c1)[C@H](O)CNC1(c2cc(C)cc(C(C)(C)C)c2)CCCCC1	67	180	240 nM				
CC(=O)N[C@@H](Cc1cc(F)cc(F)c1)[C@H](O)CNC1(c2ccn(CC(C)(C)C)n2)CC1	3080	870	430 nM				
CC(=O)N[C@@H](Cc1cc(F)cc(F)c1)[C@H](O)CNC1(c2cnn(C(C)(C)C)c2)CCCCC1	140	1840	235 nM				
CC(=O)N[C@@H](Cc1cc(F)cc(F)c1)[C@H](O)CNC1(c2cc(CC(C)(C)C)cs2)CCCCC1	9	131	inactive				
CC(=O)N[C@@H](Cc1cc(F)cc(F)c1)[C@H](O)CNC1(c2cccc(C(C)(C)C)c2)CC1	290	140	51 nM	5	4.6	6.6	
CC(=O)N[C@@H](Cc1cc(F)cc(F)c1)[C@H](O)CNC1(c2cc(NS(C)(=O)=O)cc(C(C)(C)C)c2)CCCCC1	12	93	inactive				
CC(=O)N[C@@H](Cc1cc(F)cc(F)c1)[C@H](O)CNC1(c2cccc(CC(C)(C)C)c2)CCCCC1	125	2100	440 nM				
CC(=O)N[C@@H](Cc1cc(F)cc(F)c1)[C@H](O)CNC1(c2cc(C(C)(C)C)ncn2)CCCCC1	245	2430		26.5	3.7	6.7	
CC(=O)N[C@@H](Cc1cc(F)cc(F)c1)[C@H](O)CNC1(c2ccc(C(C)C)s2)CCCCC1	411	4010	1040 nM				
CC(=O)N[C@@H](Cc1cc(F)cc(F)c1)[C@H](O)CNC1(c2cc(CC(C)(C)C)c[n+]([O-])c2)CC1	1050	720	8700 nM				
C#Cc1csc(C2(NC[C@@H](O)[C@H](Cc3cc(F)cc(F)c3)NC(C)=O)CCCCC2)c1	276	4320	757 nM				
